Data published in ChEMBL document CHEMBL4145562, “Bioactivity-Guided Isolation of Potential Antidiabetic and Antihyperlipidemic Compounds from Trigonella stellata” (J Nat Prod, 2018).
Calls of active or inactive are those of the source. The calls are words filed in the database; no cut-off is given here.

How the values were obtained:
Assay type in all cases: cell-based
[1] = target: T1, Peroxisome proliferator-activated receptor alpha (Homo sapiens) (UniProt Q07869); assay: Agonist activity at PPARalpha (unknown origin) expressed in human HepG2 cells cotransfected with PPRE X3-tk at 25 ug/ml after 24 hrs by luciferase reporter gene assay relative to control
T1 sequence (whole entry): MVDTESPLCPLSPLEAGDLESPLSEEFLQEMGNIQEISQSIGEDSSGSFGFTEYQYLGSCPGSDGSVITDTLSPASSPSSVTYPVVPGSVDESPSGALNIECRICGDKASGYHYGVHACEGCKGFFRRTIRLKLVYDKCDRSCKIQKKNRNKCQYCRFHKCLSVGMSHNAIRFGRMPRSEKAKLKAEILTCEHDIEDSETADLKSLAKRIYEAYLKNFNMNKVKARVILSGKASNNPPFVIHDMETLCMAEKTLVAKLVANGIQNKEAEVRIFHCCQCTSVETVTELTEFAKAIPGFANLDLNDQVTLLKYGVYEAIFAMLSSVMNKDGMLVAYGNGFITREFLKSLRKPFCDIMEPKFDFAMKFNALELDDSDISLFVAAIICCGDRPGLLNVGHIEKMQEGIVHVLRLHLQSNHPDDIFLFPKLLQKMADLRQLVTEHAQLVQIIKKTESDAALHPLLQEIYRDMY
Summary of the method: (§1)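 HepG2 cells grown in DMEM with 10% FBS, penicillin and streptomycin, then electroporated (160 V, single 70 ms pulse) with pSG5-PPARα plus PPRE X3-tk-luc plasmids (25 μg/1.5 mL cell suspension). Cells were plated at 5 × 10^4/well and grown 24 h, then treated for 24 h and lysed. Luciferase activity was reported as fold induction over vehicle control.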

[2] = target: T2, Peroxisome proliferator-activated receptor gamma (Homo sapiens) (UniProt P37231); assay: Agonist activity at PPARgamma (unknown origin) expressed in human HepG2 cells cotransfected with PPREaP2-tk at 50 ug/ml after 24 hrs by luciferase reporter gene assay relative to control
T2 sequence (whole entry): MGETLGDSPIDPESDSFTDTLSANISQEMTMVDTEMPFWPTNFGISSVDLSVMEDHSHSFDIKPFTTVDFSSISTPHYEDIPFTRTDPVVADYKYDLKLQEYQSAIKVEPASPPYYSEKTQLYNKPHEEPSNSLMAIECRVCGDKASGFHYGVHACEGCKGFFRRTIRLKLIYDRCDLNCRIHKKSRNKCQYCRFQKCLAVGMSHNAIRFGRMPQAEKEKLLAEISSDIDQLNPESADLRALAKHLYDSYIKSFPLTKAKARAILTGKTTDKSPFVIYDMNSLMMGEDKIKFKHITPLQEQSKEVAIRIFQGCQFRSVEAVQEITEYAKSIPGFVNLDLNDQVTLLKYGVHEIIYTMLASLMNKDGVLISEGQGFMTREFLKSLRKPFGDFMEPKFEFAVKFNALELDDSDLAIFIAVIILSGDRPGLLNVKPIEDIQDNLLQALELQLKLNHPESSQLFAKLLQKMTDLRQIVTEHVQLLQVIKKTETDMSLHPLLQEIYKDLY
Summary of the method: (§2)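 Rat PPARγ (pCMV-rPPARγ) was co-electroporated with the pPPREaP2-tk-luc reporter (25 μg/1.5 mL cell suspension; 160 V, one 70 ms pulse) into HepG2 cells kept in DMEM/10% FBS with antibiotics. Cells were seeded at 5 × 10^4/well for 24 h, then exposed to samples for 24 h. Luciferase was read in lysates and expressed as fold induction relative to vehicle.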

[3] = target: T1, Peroxisome proliferator-activated receptor alpha (Homo sapiens); assay: Agonist activity at PPARalpha (unknown origin) expressed in human HepG2 cells cotransfected with PPRE X3-tk at 50 ug/ml after 24 hrs by luciferase reporter gene assay relative to control; summary of the method: as §1
[4] = target: T2, Peroxisome proliferator-activated receptor gamma (Homo sapiens); assay: Agonist activity at PPARgamma (unknown origin) expressed in human HepG2 cells cotransfected with PPREaP2-tk at 25 ug/ml after 24 hrs by luciferase reporter gene assay relative to control; summary of the method: as §2
[5] = target: T2, Peroxisome proliferator-activated receptor gamma (Homo sapiens); assay: Agonist activity at PPARgamma (unknown origin) expressed in human HepG2 cells cotransfected with PPREaP2-tk at 12.5 ug/ml after 24 hrs by luciferase reporter gene assay relative to control; summary of the method: as §2
[6] = target: T1, Peroxisome proliferator-activated receptor alpha (Homo sapiens); assay: Agonist activity at PPARalpha (unknown origin) expressed in human HepG2 cells cotransfected with PPRE X3-tk at 12.5 ug/ml after 24 hrs by luciferase reporter gene assay relative to control; summary of the method: as §1
[7] = target: T1, Peroxisome proliferator-activated receptor alpha (Homo sapiens); assay: Agonist activity at PPARalpha (unknown origin) expressed in human HepG2 cells cotransfected with PPRE X3-tk at 1.45 ug/ml after 24 hrs by luciferase reporter gene assay relative to control; summary of the method: as §1

Compound `COc1ccc2c(c1)OC[C@@H](c1ccc(O[C@@H]3O[C@H](CO)[C@@H](O)[C@H](O)[C@H]3O)cc1O)[C@@H]2O` has a fold change (FC) [1] of 1.32, a fold change (FC) [2] of 1.74 and a fold change (FC) [3] of 1.67. The fold change (FC) [4] was 1.36, the fold change (FC) [5] was 1.22 and the fold change (FC) [6] was 1.14.
Work on `CC(C)(Oc1ccc(C2CC2(Cl)Cl)cc1)C(=O)O` (centres undefined) yielded a fold change (FC) [7] of 2.2.
In the case of `C[C@@H]1O[C@@H](Oc2cc(O)c3c(=O)c(O[C@@H]4O[C@@H](C)[C@H](O)[C@@H](O)[C@H]4O)c(-c4ccc(O)c(O)c4)oc3c2)[C@H](O)[C@H](O)[C@H]1O`, the Activity [1] is reported as “inactive”, the Activity [2] is reported as “inactive” and the Activity [3] is reported as “inactive”. For the same compound, the Activity [4] was “inactive”, the Activity [5] was “inactive” and the Activity [6] was “inactive”.
`C[C@@H]1O[C@@H](O[C@H]2[C@H](O[C@H]3[C@H](O[C@H]4CC[C@@]5(C)[C@@H](CC[C@]6(C)[C@@H]5CC=C5[C@@H]7CC(C)(C)C[C@@H](O)[C@]7(C)CC[C@]56C)[C@@]4(C)CO)O[C@H](C(=O)O)[C@@H](O)[C@@H]3O)O[C@H](CO)[C@H](O)[C@@H]2O)[C@H](O)[C@H](O)[C@H]1O` was tested, and the Activity [1] was “inactive”, the fold change (FC) [2] was 1.79 and the Activity [3] was “inactive”. The fold change (FC) [4] was 1.36, the fold change (FC) [5] was 1.22 and the Activity [6] was “inactive”.
With `COc1ccc2c(c1)OC(OC)C(c1ccc(O)cc1O)[C@H]2O` (single isomer, unassigned) the fold change (FC) [1] was 2, the Activity [2] was “inactive” and the Activity [3] was “inactive”. The Activity [4] was “inactive”, the Activity [5] was “inactive” and the fold change (FC) [6] was 1.93.
In the case of `O=C(O)CCc1ccccc1O[C@@H]1O[C@H](CO)[C@@H](O)[C@H](O)[C@H]1O`, the Activity [1] is reported as “inactive”, the Activity [2] is reported as “inactive” and the Activity [3] is reported as “inactive”. For the same compound, the Activity [4] was “inactive”, the Activity [5] was “inactive” and the Activity [6] was “inactive”.
With `O=c1cc(-c2ccc(O)cc2)oc2cc(O)ccc12` the Activity [1] was “inactive”, the Activity [2] was “inactive” and the Activity [3] was “inactive”. For the same compound, the Activity [4] was “inactive”, the Activity [5] was “inactive” and the Activity [6] was “inactive”.
In the case of `O=C(O)c1ccc(O)cc1`, the Activity [1] is reported as “inactive”, the fold change (FC) [2] is reported as 1.35 and the Activity [3] is reported as “inactive”. For the same compound, the fold change (FC) [4] was 0.9, the fold change (FC) [5] was 1 and the Activity [6] was “inactive”.
For `COc1ccc2c(c1)OC[C@H](c1ccc(O)cc1O)[C@H]2O`, the fold change (FC) [1] was 1.88, the Activity [2] was “inactive” and the fold change (FC) [3] was 2.25. The Activity [4] was “inactive”, the Activity [5] was “inactive” and the fold change (FC) [6] was 1.29.
